According to ChEMBL document CHEMBL1773023, “Potent and selective phosphopeptide mimetic prodrugs targeted to the Src homology 2 (SH2) domain of signal transducer and activator of transcription 3” (J Med Chem, 2011):
Calls of active or inactive are those of the source. The rule behind the calls is not given here.

Columns and labels:
MCF7 = assay: Cytotoxicity against human MCF7 cells up to 50 uM after 72 hrs by SRB assay; assay type: functional, cell-based
Procedure, shortened: (§1)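 Cancer cell lines (MCF-7, SKOV3-ip, HCC-827) dosed daily with prodrug for three days; viability by SRB assay.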

SKOV3ip = assay: Cytotoxicity against human SKOV3ip cells up to 50 uM after 72 hrs by SRB assay; assay type: functional, cell-based; procedure, shortened: as §1
HCC827 = assay: Cytotoxicity against human HCC827 cells up to 50 uM after 72 hrs by SRB assay; assay type: functional, cell-based; procedure, shortened: as §1
MDA-MB-468 [1] = assay: Cytotoxicity against human MDA-MB-468 cells up to 50 uM after 72 hrs by SRB assay; assay type: functional, cell-based
[2] = molecular target: T1, Signal transducer and activator of transcription 3 (Homo sapiens, UniProt P40763); assay: Inhibition of SH2 domain of Stat3 constitutive phosphorylation at Tyr705 in human MDA-MB-468 cells at 25 uM after 2 hrs by Western blotting; assay type: cell-based
T1 sequence (P40763 whole entry, the tested form may be a part): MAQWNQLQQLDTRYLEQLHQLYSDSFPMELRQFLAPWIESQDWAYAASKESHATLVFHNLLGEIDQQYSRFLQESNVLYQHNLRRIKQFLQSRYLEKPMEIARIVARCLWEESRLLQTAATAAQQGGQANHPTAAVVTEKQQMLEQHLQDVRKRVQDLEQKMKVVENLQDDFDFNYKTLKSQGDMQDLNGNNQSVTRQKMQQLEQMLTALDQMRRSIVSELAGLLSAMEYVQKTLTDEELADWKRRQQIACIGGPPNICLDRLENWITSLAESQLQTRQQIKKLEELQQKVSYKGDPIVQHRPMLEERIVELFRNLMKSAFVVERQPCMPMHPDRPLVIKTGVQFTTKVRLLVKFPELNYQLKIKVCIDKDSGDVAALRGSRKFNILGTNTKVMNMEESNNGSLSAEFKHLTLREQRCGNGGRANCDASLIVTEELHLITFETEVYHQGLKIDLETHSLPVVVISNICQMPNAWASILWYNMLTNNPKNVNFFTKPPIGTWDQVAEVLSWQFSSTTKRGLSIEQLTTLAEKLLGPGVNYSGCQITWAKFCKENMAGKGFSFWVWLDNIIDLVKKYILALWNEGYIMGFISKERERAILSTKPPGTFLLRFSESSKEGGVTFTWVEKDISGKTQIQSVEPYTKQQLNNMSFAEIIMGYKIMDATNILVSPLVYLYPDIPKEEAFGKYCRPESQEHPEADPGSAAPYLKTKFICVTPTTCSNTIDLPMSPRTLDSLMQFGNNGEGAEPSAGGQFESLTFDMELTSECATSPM
Procedure, shortened: (§2)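 MDA-MB-468 cells (4×10^5/well, DMEM 10% FCS, overnight) given prodrug from freshly made 10 mM DMSO stock for 2 h. Lysates in Hepes pH 7.4 Triton buffer with phosphatase/protease inhibitors; 12 μg protein on 8% SDS-PAGE, PVDF, probed for pStat3 Y705 by ECL, then stripped and reprobed for total Stat3.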

MDA-MB-468 [3] = assay: Cytotoxicity against human MDA-MB-468 cells assessed as cell growth inhibition at 10 to 15 uM after 72 hrs by MTT assay; assay type: functional, cell-based
Procedure, shortened: (§3)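 MDA-MB-468 cells in DMEM/10% FBS, 1500 cells/well in triplicate; medium changed next day. Prodrug stock 10 mM in ethanol, diluted into wells (ethanol <1% final); single dose or daily re-addition at 24 and 48 h in same medium. MTT read-out at 72 h; assays run three times.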

MDA-MB-468 [4] = assay: Cytotoxicity against human MDA-MB-468 cells after 72 hrs by MTT assay; assay type: functional, cell-based; conditions: MDA-MB-468, 72 h; procedure, shortened: as §3
[5] = molecular target: T1, Signal transducer and activator of transcription 3; assay: Inhibition of SH2 domain of Stat3 constitutive phosphorylation at Tyr705 in human MDA-MB-468 cells at 5 uM after 2 hrs by Western blotting; assay type: cell-based; procedure, shortened: as §2
[6] = molecular target: T1, Signal transducer and activator of transcription 3; assay: Inhibition of SH2 domain of Stat3 constitutive phosphorylation at Tyr705 in human MDA-MB-468 cells at 5 uM after 30 mins by Western blotting; assay type: cell-based
Procedure, shortened: (§4)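 MDA-MB-468 cells given a single 5 μM prodrug dose and harvested at set times; pTyr705 and total Stat3 by Western blot of 12 μg lysate protein on 8% SDS-PAGE.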

[7] = molecular target: T2, Signal transducer and activator of transcription 1-alpha/beta (Homo sapiens) (UniProt P42224); assay: Inhibition of IFN-gamma-induced Stat1 phosphorylation at Tyr701 in human MDA-MB-468 cells treated 1.5 hrs before IFN-gamma challenge measured after 30 mins by Western blotting; assay type: cell-based
T2 sequence (whole entry): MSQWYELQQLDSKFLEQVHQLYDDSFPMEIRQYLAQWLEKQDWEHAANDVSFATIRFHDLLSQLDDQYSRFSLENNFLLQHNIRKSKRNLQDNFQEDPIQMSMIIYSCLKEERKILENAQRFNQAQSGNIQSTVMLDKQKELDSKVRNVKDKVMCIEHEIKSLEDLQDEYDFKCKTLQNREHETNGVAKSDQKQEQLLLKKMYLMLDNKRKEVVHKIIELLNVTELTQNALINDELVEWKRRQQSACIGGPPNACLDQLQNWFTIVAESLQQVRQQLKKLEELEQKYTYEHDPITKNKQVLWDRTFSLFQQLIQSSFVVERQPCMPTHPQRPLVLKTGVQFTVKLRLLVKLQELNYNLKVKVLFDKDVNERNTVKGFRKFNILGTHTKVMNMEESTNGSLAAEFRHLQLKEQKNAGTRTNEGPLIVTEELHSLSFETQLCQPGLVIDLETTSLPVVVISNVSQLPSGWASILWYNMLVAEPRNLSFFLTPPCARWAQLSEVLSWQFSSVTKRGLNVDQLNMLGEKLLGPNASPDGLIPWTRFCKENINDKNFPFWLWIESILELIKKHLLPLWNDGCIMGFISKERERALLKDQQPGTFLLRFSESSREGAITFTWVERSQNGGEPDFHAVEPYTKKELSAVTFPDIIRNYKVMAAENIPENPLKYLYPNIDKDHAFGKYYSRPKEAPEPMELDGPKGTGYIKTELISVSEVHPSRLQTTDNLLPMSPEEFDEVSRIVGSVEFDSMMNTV
Procedure, shortened: (§5)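 MDA-MB-468 cells exposed to rising prodrug concentrations for 1.5 h, then interferon γ 25 ng/mL for 30 min; Western blot for pTyr701 and total Stat1.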

[8] = molecular target: T3, Signal transducer and activator of transcription 5A (Homo sapiens) (UniProt P42229); assay: Inhibition of EGF-induced SH2 domain of Stat5 phosphorylation at Tyr694 in human MDA-MB-468 cells at 5 uM treated 1.5 hrs before EGF challenge measured after 30 mins by Western blotting; assay type: cell-based
T3 sequence (whole entry): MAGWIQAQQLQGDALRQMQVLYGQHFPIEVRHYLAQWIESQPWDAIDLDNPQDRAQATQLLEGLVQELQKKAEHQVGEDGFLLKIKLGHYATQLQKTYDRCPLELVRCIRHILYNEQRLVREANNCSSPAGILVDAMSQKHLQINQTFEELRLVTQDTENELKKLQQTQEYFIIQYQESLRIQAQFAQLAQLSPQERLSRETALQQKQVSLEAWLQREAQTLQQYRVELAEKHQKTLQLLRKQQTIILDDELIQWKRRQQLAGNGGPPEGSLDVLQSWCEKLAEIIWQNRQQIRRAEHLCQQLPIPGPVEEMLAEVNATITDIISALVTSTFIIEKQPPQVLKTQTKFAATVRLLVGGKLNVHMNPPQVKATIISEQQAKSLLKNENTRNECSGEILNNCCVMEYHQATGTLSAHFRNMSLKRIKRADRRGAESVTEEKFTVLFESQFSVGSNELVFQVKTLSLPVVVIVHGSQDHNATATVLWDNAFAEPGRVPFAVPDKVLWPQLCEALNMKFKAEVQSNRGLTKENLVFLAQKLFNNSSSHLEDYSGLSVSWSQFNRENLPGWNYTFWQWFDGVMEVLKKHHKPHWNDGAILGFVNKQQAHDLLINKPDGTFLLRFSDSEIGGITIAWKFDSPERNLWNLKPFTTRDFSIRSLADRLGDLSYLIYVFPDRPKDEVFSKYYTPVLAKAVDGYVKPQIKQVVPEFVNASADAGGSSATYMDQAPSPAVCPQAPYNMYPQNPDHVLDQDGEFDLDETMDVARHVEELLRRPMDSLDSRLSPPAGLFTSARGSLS
Procedure, shortened: (§6)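 MDA-MB-468 cells pretreated 1.5 h with prodrug (5 μM), then EGF 100 ng/mL for 30 min; lysates split onto three PVDF blots probed for phospho/total Stat3, pSer473/total Akt, and phospho/total Stat5.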

[9] = molecular target: RAC-alpha serine/threonine-protein kinase (Homo sapiens) (UniProt P31749); assay: Inhibition of EGF-induced Akt phosphorylation at Ser473 in human MDA-MB-468 cells at 5 uM treated 1.5 hrs before EGF challenge measured after 30 mins by Western blotting; assay type: cell-based; procedure, shortened: as §6
RAC-alpha serine/threonine-protein kinase (Homo sapiens), sequence (P31749 whole entry, the tested form may be a part): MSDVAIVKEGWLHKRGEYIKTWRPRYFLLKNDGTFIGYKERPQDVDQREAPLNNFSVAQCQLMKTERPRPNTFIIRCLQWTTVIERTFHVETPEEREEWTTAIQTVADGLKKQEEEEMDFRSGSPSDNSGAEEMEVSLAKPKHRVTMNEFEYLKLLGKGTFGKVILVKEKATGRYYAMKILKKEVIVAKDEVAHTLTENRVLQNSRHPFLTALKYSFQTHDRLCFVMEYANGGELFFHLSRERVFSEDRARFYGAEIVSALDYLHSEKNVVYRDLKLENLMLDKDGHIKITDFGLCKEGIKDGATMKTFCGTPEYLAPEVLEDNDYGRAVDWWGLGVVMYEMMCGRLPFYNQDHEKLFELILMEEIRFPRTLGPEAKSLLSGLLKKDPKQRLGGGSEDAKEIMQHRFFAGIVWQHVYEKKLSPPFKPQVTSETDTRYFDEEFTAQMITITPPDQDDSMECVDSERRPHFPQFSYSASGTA

[10] = molecular target: T1, Signal transducer and activator of transcription 3; assay: Inhibition of SH2 domain of Stat3 constitutive phosphorylation at Tyr705 in human MDA-MB-468 cells at 0.5 uM after 2 hrs by Western blotting; assay type: cell-based; procedure, shortened: as §2
[11] = molecular target: T1, Signal transducer and activator of transcription 3; assay: Inhibition of SH2 domain of Stat3 constitutive phosphorylation at Tyr705 in human MDA-MB-468 cells at 5 uM after 16 hrs by Western blotting; assay type: cell-based; procedure, shortened: as §4
[12] = molecular target: T1, Signal transducer and activator of transcription 3; assay: Inhibition of SH2 domain of Stat3 constitutive phosphorylation at Tyr705 in human MDA-MB-468 cells at 5 uM after 8 hrs by Western blotting; assay type: cell-based; procedure, shortened: as §4
[13] = molecular target: T1, Signal transducer and activator of transcription 3; assay: Inhibition of EGF-induced SH2 domain of Stat3 phosphorylation at Tyr705 in human MDA-MB-468 cells at 5 uM treated 1.5 hrs before EGF challenge measured after 30 mins by Western blotting; assay type: cell-based; procedure, shortened: as §6
MDA-MB-468 [14] = assay: Selectivity ratio of inhibition of IFNgamma-induced Stat1 phosphorylation at Tyr701 to inhibition of EGF-induced SH2 domain of Stat3 phosphorylation at Tyr705 in human MDA-MB-468 cells; assay type: cell-based
[15] = molecular target: T1, Signal transducer and activator of transcription 3; assay: Inhibition of SH2 domain of Stat3 constitutive phosphorylation at Tyr705 in human MDA-MB-468 cells at 5 uM after 4 hrs by Western blotting; assay type: cell-based; procedure, shortened: as §4
[16] = molecular target: Focal adhesion kinase 1 (Homo sapiens) (UniProt Q05397); assay: Inhibition of constitutive FAK phosphorylation at Tyr861 in human MDA-MB-468 cells at 5 uM measured after 2 hrs by Western blotting
Focal adhesion kinase 1 (Homo sapiens), sequence (Q05397 2-1052 limits assumed): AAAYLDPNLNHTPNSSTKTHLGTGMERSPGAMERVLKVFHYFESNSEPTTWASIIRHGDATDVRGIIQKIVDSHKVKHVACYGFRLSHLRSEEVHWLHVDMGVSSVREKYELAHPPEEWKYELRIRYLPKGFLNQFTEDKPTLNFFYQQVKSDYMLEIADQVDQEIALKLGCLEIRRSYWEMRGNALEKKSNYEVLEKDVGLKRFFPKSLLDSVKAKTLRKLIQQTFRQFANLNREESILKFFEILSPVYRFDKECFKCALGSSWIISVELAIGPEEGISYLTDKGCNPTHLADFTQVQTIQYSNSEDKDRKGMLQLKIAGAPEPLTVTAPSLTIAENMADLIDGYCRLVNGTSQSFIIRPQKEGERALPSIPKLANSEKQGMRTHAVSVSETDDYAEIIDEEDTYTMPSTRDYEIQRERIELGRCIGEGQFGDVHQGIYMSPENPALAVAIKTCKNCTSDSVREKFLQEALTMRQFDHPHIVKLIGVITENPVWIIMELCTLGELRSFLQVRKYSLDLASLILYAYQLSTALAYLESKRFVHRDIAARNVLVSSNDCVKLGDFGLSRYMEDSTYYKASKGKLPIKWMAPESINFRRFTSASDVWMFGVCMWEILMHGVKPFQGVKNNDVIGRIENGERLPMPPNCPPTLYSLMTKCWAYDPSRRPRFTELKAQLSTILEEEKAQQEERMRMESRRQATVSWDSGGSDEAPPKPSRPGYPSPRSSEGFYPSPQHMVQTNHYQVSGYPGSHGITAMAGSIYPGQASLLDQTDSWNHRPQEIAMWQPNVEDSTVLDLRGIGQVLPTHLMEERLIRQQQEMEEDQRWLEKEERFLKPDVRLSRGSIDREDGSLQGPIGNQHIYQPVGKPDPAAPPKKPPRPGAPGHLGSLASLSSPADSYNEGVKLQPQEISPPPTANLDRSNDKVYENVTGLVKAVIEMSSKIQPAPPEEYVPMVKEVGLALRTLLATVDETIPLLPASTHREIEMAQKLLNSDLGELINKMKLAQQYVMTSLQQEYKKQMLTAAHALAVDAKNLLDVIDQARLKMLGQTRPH

[17] = molecular target: T2, Signal transducer and activator of transcription 1-alpha/beta (Homo sapiens); assay: Inhibition of IFN-gamma-induced Stat1 phosphorylation at Tyr701 in human MDA-MB-468 cells at 5 uM treated 1.5 hrs before IFN-gamma challenge measured after 30 mins by Western blotting; assay type: cell-based; procedure, shortened: as §5

CCOP(=O)(OCC)C(F)(F)c1ccc(/C(C)=C/C(=O)N[C@H]2CCc3cccc4c3N(C2=O)[C@H](C(=O)N[C@H](C)CCC(N)=O)C4)cc1
growth inhibition (GI) (MCF7): inactive
growth inhibition (GI) (SKOV3ip): inactive
growth inhibition (GI) (HCC827): inactive
growth inhibition (GI) (MDA-MB-468 [1]): inactive
inhibition [2]: inactive

CCCC[C@H](NC(=O)/C=C(\C)c1ccc(C(F)(F)P(=O)(OCOC(=O)C(C)(C)C)OCOC(=O)C(C)(C)C)cc1)C(=O)N1C[C@@H]2C[C@@H]2[C@@H]1C(=O)N[C@@H](CCC(N)=O)C(C)OCc1ccccc1 (stereo partly drawn)
growth inhibition (GI) (MDA-MB-468 [3]): Active
inhibition [2]: inactive

CCCC[C@H](NC(=O)/C=C(\C)c1ccc(C(F)(F)P(=O)(OCOC(=O)C(C)(C)C)OCOC(=O)C(C)(C)C)cc1)C(=O)N1C[C@@H]2C[C@@H]2[C@@H]1C(=O)N[C@H](C)CCC(N)=O
inhibition [2]: Active
IC50 (MDA-MB-468 [4]): 30 µM

CCCC[C@H](NC(=O)/C=C(\C)c1ccc(C(F)(F)P(=O)(OCOC(=O)C(C)(C)C)OCOC(=O)C(C)(C)C)cc1)C(=O)N1CC2CC2C1C(=O)NCCNC(N)=O (mixture of isomers)
inhibition [5]: Active

CCCC[C@H](NC(=O)/C=C(\C)c1ccc(C(F)(F)P(=O)(OCOC(=O)C(C)(C)C)OCOC(=O)C(C)(C)C)cc1)C(=O)N1C[C@H]2C[C@H]2[C@H]1C(=O)N[C@H](C)CCC(N)=O
inhibition [6]: Active
inhibition [7]: Dose-dependent effect
inhibition [8]: inactive
inhibition [9]: inactive
inhibition [10]: Active
inhibition [11]: inactive
inhibition [12]: Active
inhibition [13]: Active
Ratio (MDA-MB-468 [14]): 10
inhibition [15]: Active
inhibition [16]: inactive
inhibition [17]: Active
IC50 (MDA-MB-468 [4]): 30 µM
